Experimental data taken from ChEMBL document CHEMBL3400039, “Design, synthesis and in vitro cell-based evaluation of the anti-cancer activities of hispolon analogs” (Bioorg Med Chem, 2015).
Active and inactive are the calls of the source. No cut-off for these calls is given here.

What was measured:
[1] = (§1) Cytotoxicity against human PC3 cells after 72 hrs by MTT assay; assay type: functional, cell-based; conditions: PC-3, 72 h
Method in brief: (§2)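 Cells kept as adherent monolayers in DMEM with 10% FBS, 37°C, 5% CO2. Trypsin-harvested, seeded at 5 × 10^3 cells/well, then exposed to compound at 0.1 to 100 µM for 72 h. MTT (4 mg/ml) added for 4 h, formazan dissolved in DMSO, absorbance read at 570 nm. At least three experiments, each in triplicate; mean±SD.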

[2] = tested on: HEK293; assay: Cytotoxicity against HEK293 cells expressing ABCB1 after 72 hrs by MTT assay; assay type: functional, cell-based; conditions: Homo sapiens, HEK293, 72 h; method in brief: as §2
[3] = Cytotoxicity against mouse NIH/3T3 cells after 72 hrs by MTT assay; assay type: cell-based; conditions: NIH3T3, 72 h; method in brief: as §2
[4] = tested on: HEK293; assay: Cytotoxicity against HEK293 cells expressing pcDNA3.1 after 72 hrs by MTT assay; assay type: cell-based; conditions: Homo sapiens, HEK293, 72 h; method in brief: as §2
[5] = tested on: MCF7; assay: Cytotoxicity against human MCF7 cells after 72 hrs by MTT assay; assay type: functional, cell-based; conditions: for IC50: MCF7, 72 h; method in brief: as §2
[6] = (§3) Cytotoxicity against human HCT116 cells after 72 hrs by MTT assay; assay type: functional, cell-based; conditions: HCT-116, 72 h; method in brief: as §2
[7] = (§4) Cytotoxicity against human S1 cells after 72 hrs by MTT assay; assay type: functional, cell-based; conditions: S1, 72 h; method in brief: as §2
[8] = tested on: MDA-MB-231; assay: Cytotoxicity against human MDA-MB-231 cells after 72 hrs by MTT assay; assay type: functional, cell-based; conditions: for IC50: MDA-MB-231, 72 h; method in brief: as §2
[9] = tested on: DU-145; assay: Cytotoxicity against human DU145 cells after 72 hrs by MTT assay; assay type: functional, cell-based; conditions: for IC50: DU-145, 72 h; method in brief: as §2
[10] = tested on: MDCK; assay: Cytotoxicity against MDCK cells after 72 hrs by MTT assay; assay type: cell-based; conditions: Canis lupus familiaris; method in brief: as §2
[11] = tested on: HEK293; assay: Resistance index, ratio of IC50 for HEK293 cells expressing ABCB1 to IC50 for HEK293 cells expressing pcDNA3.1; set-up: species or system Homo sapiens
Method in brief: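 Fold resistance is the IC50 in P-glycoprotein-overexpressing HEK293/ABCB1 cells divided by the IC50 in empty-vector HEK293/pcDNA3.1 cells. IC50s from the 72 h MTT assay; paclitaxel was the positive-control ABCB1 substrate.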

[12] = tested on: HEK293; assay: Ratio of IC50 for HEK293 cells expressing pcDNA3.1 to IC50 for human S1 cells
Method in brief: (§5)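 Selectivity ratio of the IC50 in empty-vector HEK293/pcDNA3.1 cells to the IC50 in each cancer line. IC50s from the 72 h MTT assay (0.1–100 µM, Bliss method, ≥3 experiments in triplicate).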

[13] = tested on: PC-3; assay: Potency index, ratio of IC50 for hispolon to IC50 for compound for human PC3 cells after 72 hrs by MTT assay; assay type: functional
Method in brief: (§6)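 Ratio of the hispolon IC50 to the analog IC50 in the same cancer line. Both IC50s come from the 72 h MTT assay (0.1–100 µM), with survival curves fitted by the Bliss method.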

[14] = tested on: PC-3; assay: as §1; assay type: functional, cell-based; method in brief: as §2
[15] = tested on: HCT-116; assay: Reduction in mitochondrial membrane potential in human HCT116 cells at 0.5 uM after 4 hrs by Mitotracker red staining based flow cytometry (reference value: 27.56%); assay type: functional; set-up: scale not given: the % may be the effect or the level left
Method in brief: (§7)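 HCT-116 cells in 6-well plates, exposed in complete medium with or without compound (0.5 or 5 µM) for 4 h. Harvested and stained with MitoTracker Red for 30 min at 37°C, washed in PBS, then given Alexa Fluor 488 annexin V in annexin-binding buffer for 15 min. Flow cytometry with emission read at 530 and 585 nm; quadrant analysis against untreated control.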

[16] = tested on: HCT-116; assay: Potency index, ratio of IC50 for hispolon to IC50 for compound for human HCT116 cells after 72 hrs by MTT assay; assay type: functional; method in brief: as §6
[17] = tested on: HCT-116; assay: as §3; assay type: functional, cell-based; method in brief: as §2
[18] = tested on: HEK293; assay: Ratio of IC50 for HEK293 cells expressing pcDNA3.1 to IC50 for human HCT116 cells; method in brief: as §5
[19] = tested on: HEK293; assay: Ratio of IC50 for HEK293 cells expressing pcDNA3.1 to IC50 for human DU145 cells; method in brief: as §5
[20] = tested on: HCT-116; assay: Induction of apoptosis in human HCT116 cells at 5 uM after 4 hrs by Alexa fluor 488 annexin V staining based flow cytometry (reference value: 5.58%); assay type: functional; method in brief: as §7
[21] = tested on: HCT-116; assay: Reduction in mitochondrial membrane potential in human HCT116 cells at 5 uM after 4 hrs by Mitotracker red staining based flow cytometry (reference value: 27.56%); assay type: functional; set-up: scale not given: the % may be the effect or the level left; method in brief: as §7
[22] = Potency index, ratio of IC50 for hispolon to IC50 for compound for human S1 cells after 72 hrs by MTT assay; assay type: functional; method in brief: as §6
[23] = tested on: DU-145; assay: Potency index, ratio of IC50 for hispolon to IC50 for compound for human DU145 cells after 72 hrs by MTT assay; assay type: functional; method in brief: as §6
[24] = tested on: HCT-116; assay: Reduction in mitochondrial membrane potential in human HCT116 cells after 4 hrs by Mitotracker red staining based flow cytometry (reference value: 27.56%); assay type: functional, cell-based; method in brief: as §7
[25] = tested on: S1; assay: as §4; assay type: functional, cell-based; method in brief: as §2
[26] = tested on: HCT-116; assay: Induction of apoptosis in human HCT116 cells at 0.5 uM after 4 hrs by Alexa fluor 488 annexin V staining based flow cytometry (reference value: 5.58%); assay type: functional; method in brief: as §7
[27] = tested on: PC-3; assay: Induction of morphological changes in human PC3 cells assessed as increase in cell size at 1 uM after 68 hrs by inverted microscopy; assay type: functional, cell-based
Method in brief: (§8)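 Cells grown in DMEM/10% FBS and treated in triplicate for 68 h. Photographed with an inverted microscope at 20X alongside untreated wells. Images scored double-blind for cell size, shape, number and debris.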

[28] = tested on: HEK293; assay: Ratio of IC50 for HEK293 cells expressing pcDNA3.1 to IC50 for human PC3 cells; method in brief: as §5
[29] = tested on: HCT-116; assay: Induction of morphological changes in human HCT116 cells assessed as increase in cell size at 1 uM after 68 hrs by inverted microscopy; assay type: functional, cell-based; method in brief: as §8
[30] = tested on: HCT-116; assay: Induction of morphological changes in human HCT116 cells up to 100 uM after 68 hrs by inverted microscopy; assay type: functional, cell-based; method in brief: as §8
[31] = tested on: PC-3; assay: Induction of morphological changes in human PC3 cells up to 100 uM after 68 hrs by inverted microscopy; assay type: functional, cell-based; method in brief: as §8

CC(=O)/C=C(O)/C=C/c1ccc(O)c(O)c1 [HISPOLON]
IC50 [1]: 12.9 µM
IC50 [2]: 9.6 µM
IC50 [3]: 51.2 µM
IC50 [4]: 7.3 µM
IC50 [5]: 7.9 µM
IC50 [6]: 5.2 µM
IC50 [7]: 8.4 µM
IC50 [8]: 32.2 µM
IC50 [9]: 28.6 µM
IC50 [10]: 36.2 µM
Ratio IC50 [11]: 1.3

COc1ccc(/C=C/C(=O)CC(C)=O)cc1OC
IC50 [1]: 8.9 µM
IC50 [2]: 10.6 µM
IC50 [3]: 18.1 µM
IC50 [4]: 8.2 µM
IC50 [5]: 10.6 µM
IC50 [6]: 4.7 µM
IC50 [7]: 9.3 µM
IC50 [8]: 43.1 µM
IC50 [9]: 8.2 µM
IC50 [10]: 9.9 µM
Ratio IC50 [11]: 1.3

COc1cc(/C=C/C(=O)CC(C)=O)ccc1O
Ratio IC50 [12]: 9
Ratio IC50 [13]: 2
IC50 [1]: 6.3 µM
Activity [14]: Dose-dependent effect
Activity [15]: 84.88%
IC50 [2]: 18.9 µM
Ratio IC50 [16]: 3.7
IC50 [4]: 15.8 µM
Activity [5]: Dose-dependent effect
IC50 [5]: 7.4 µM
IC50 [6]: 1.4 µM
Activity [17]: Dose-dependent effect
Ratio IC50 [18]: 11
Ratio IC50 [19]: 3
Activity [20]: 11.69%
Activity [21]: 72.74%
Ratio IC50 [22]: 4.7
Ratio IC50 [23]: 5.5
Activity [24]: Dose-dependent effect
Activity [25]: Dose-dependent effect
IC50 [7]: 1.8 µM
Activity [8]: Dose-dependent effect
IC50 [8]: 9.7 µM
Activity [26]: 2.64%
Activity [9]: Dose-dependent effect
IC50 [9]: 5.2 µM
Activity [27]: Active
IC50 [10]: 13.1 µM
Ratio IC50 [28]: 2
Ratio IC50 [11]: 1.2
Activity [29]: Active

COc1cc(CCC(=O)CC(C)=O)ccc1O
Activity [30]: inactive
IC50 [1]: > 100 µM
IC50 [2]: 92.5 µM
IC50 [5]: > 100 µM
IC50 [6]: 80.8 µM
Activity [31]: inactive
IC50 [7]: 98.2 µM
IC50 [8]: > 100 µM
IC50 [10]: 72.5 µM
Ratio IC50 [11]: 1
